Measured values from ChEMBL document CHEMBL1142866, “Synthesis and preliminary evaluation of 18F- or 11C-labeled bicyclic nucleoside analogues as potential probes for imaging varicella-zoster virus thymidine kinase gene expression using positron emission tomography” (J Med Chem, 2007).
Calls of active or inactive are those of the source. The calls are words filed in the database; no cut-off is given here.

Legend:
[1] = test system: OST; test: Cytostatic activity against OST TK-/HSV1 TK+ cells at 0.038 uM; type: functional, cell-based; conditions: Homo sapiens
Outline: (§1)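 OST TK- control cells and OST TK- cells expressing HSV-1 TK or VZV TK were cultured 5 days with graded compound concentrations. Cells were then trypsinized and counted on a Coulter counter. CC50 is the concentration in µM that reduces cell number by 50%.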

[2] = Inhibition of recombinant VZV TK assessed as [CH3-H3]dThd phosphorylation; design: species or system Human alphaherpesvirus 3
Outline: (§2)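 Purified recombinant VZV TK (7.75 ng), HSV-1 TK (226 ng) or cytosolic TK-1 (455 ng). Buffer: 50 mM Tris-HCl pH 8.0, 2.5 mM MgCl2, 10 mM DTT, 2.5 mM ATP, 1.0 mg/mL BSA, 10 mM NaF, 1 µM [CH3-3H]dThd final. Incubated 30 min at 37 °C (linear range) with graded compound concentrations. Product caught on DE-81 disks, washed, scintillation-counted. IC50 is 50% inhibition of dThd phosphorylation.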

[3] = target: T1, Thymidine kinase (Human alphaherpesvirus 1, UniProt Q9QNF7); test: Inhibition of recombinant HSV-1 TK assessed as [CH3-H3]dThd phosphorylation; outline: as §2
T1 sequence (Q9QNF7 whole entry): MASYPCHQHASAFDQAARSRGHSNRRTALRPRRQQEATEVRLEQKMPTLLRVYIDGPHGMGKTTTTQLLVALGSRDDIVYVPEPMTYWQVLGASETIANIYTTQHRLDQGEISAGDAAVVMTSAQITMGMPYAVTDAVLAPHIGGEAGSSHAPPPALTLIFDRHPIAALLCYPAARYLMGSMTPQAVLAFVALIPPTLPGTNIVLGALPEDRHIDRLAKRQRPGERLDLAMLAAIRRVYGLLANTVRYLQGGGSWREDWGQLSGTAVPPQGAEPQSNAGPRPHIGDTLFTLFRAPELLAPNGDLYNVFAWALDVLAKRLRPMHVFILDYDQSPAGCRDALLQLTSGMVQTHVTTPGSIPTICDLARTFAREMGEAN

[4] = target: T2, Thymidine kinase, cytosolic (Homo sapiens, UniProt P04183); test: Inhibition of recombinant cytosolic TK-1 assessed as [CH3-H3]dThd phosphorylation; outline: as §2
T2 sequence (P04183 whole entry): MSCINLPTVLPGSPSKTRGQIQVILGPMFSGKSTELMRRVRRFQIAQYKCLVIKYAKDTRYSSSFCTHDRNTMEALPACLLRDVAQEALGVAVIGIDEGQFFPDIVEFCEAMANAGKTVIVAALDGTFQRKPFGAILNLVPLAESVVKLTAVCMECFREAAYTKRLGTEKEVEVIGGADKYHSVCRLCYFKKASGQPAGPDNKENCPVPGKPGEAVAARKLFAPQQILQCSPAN

[5] = test system: OST; test: Cytotoxicity against OST cells expressing VZV TK; type: cell-based; conditions: human; outline: as §1
[6] = test system: OST; test: Cytotoxicity against OST cells expressing HSV1 TK; type: cell-based; conditions: human; outline: as §1
[7] = test system: Lung; test: Biodistribution in lung of NMRI mouse assessed as standard uptake value after 2 mins; type: ADME, organism-based; conditions: in vivo
[8] = test system: Heart; test: Biodistribution in heart of NMRI mouse assessed as standard uptake value after 2 mins; type: ADME, organism-based; conditions: in vivo
[9] = test system: Brain; test: Biodistribution in brain of NMRI mouse assessed as standard uptake value after 2 mins; type: ADME, organism-based; conditions: in vivo
[10] = test system: Blood; test: Biodistribution in blood of NMRI mouse assessed as standard uptake value after 2 mins; type: ADME, organism-based; conditions: in vivo
[11] = test system: Kidney; test: Biodistribution in kidney of NMRI mouse assessed as standard uptake value after 60 mins; type: ADME, organism-based; conditions: in vivo, 1 h
[12] = test system: Liver; test: Biodistribution in liver of NMRI mouse assessed as standard uptake value after 60 mins; type: ADME, organism-based; conditions: in vivo, 1 h
[13] = Biodistribution in spleen/pancreas of NMRI mouse assessed as standard uptake value after 60 mins; type: ADME, organism-based; conditions: in vivo, 1 h
[14] = test system: Intestine; test: Biodistribution in intestine of NMRI mouse after 2 mins; type: ADME, organism-based; conditions: in vivo
Outline: (§3)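 Male NMRI mice (30-40 g) under ketamine/xylazine i.p. anesthesia received 0.1 mL of HPLC-purified 18F tracer (0.1 mCi/mL) or 11C tracer (1 mCi/mL) in water for injection via tail vein. Killed by decapitation at 2 or 60 min (n = 3 per time). Blood, organs and carcass weighed and gamma-counted. %ID = organ cpm/total cpm recovered. Blood mass taken as 7% of body mass. Mean ± SD.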

[15] = test system: Brain; test: Biodistribution in brain of NMRI mouse after 2 mins; type: ADME, organism-based; conditions: in vivo; outline: as §3
[16] = test system: Blood; test: Biodistribution in blood of NMRI mouse after 2 mins; type: ADME, organism-based; conditions: in vivo; outline: as §3
[17] = Biodistribution in carcass of NMRI mouse after 2 mins; type: ADME, organism-based; conditions: in vivo; outline: as §3
[18] = Biodistribution in urine of NMRI mouse after 60 mins; type: ADME, organism-based; conditions: in vivo, 1 h; outline: as §3
[19] = test system: Kidney; test: Biodistribution in kidney of NMRI mouse after 60 mins; type: ADME, organism-based; conditions: in vivo, 1 h; outline: as §3
[20] = test system: Liver; test: Biodistribution in liver of NMRI mouse after 60 mins; type: ADME, organism-based; conditions: in vivo, 1 h; outline: as §3
[21] = Biodistribution in spleen/pancreas of NMRI mouse after 60 mins; type: ADME, organism-based; conditions: in vivo, 1 h; outline: as §3
[22] = test system: Lung; test: Biodistribution in lung of NMRI mouse after 60 mins; type: ADME, organism-based; conditions: in vivo, 1 h; outline: as §3
[23] = test system: Heart; test: Biodistribution in heart of NMRI mouse after 60 mins; type: ADME, organism-based; conditions: in vivo, 1 h; outline: as §3
[24] = test system: Intestine; test: Biodistribution in intestine of NMRI mouse after 60 mins; type: ADME, organism-based; conditions: in vivo, 1 h; outline: as §3
[25] = test system: Brain; test: Biodistribution in brain of NMRI mouse after 60 mins; type: ADME, organism-based; conditions: in vivo, 1 h; outline: as §3
[26] = test system: Blood; test: Biodistribution in blood of NMRI mouse after 60 mins; type: ADME, organism-based; conditions: in vivo, 1 h; outline: as §3
[27] = Biodistribution in carcass of NMRI mouse after 60 mins; type: ADME, organism-based; conditions: in vivo, 1 h; outline: as §3
[28] = test system: Kidney; test: Biodistribution in kidney of NMRI mouse assessed as standard uptake value after 2 mins; type: ADME, organism-based; conditions: in vivo
[29] = test system: Liver; test: Biodistribution in liver of NMRI mouse assessed as standard uptake value after 2 mins; type: ADME, organism-based; conditions: in vivo
[30] = Biodistribution in spleen/pancreas of NMRI mouse assessed as standard uptake value after 2 mins; type: ADME, organism-based; conditions: in vivo
[31] = test system: Lung; test: Biodistribution in lung of NMRI mouse assessed as standard uptake value after 60 mins; type: ADME, organism-based; conditions: in vivo, 1 h
[32] = test system: Heart; test: Biodistribution in heart of NMRI mouse assessed as standard uptake value after 60 mins; type: ADME, organism-based; conditions: in vivo, 1 h
[33] = test system: Brain; test: Biodistribution in brain of NMRI mouse assessed as standard uptake value after 60 mins; type: ADME, organism-based; conditions: in vivo, 1 h
[34] = test system: Blood; test: Biodistribution in blood of NMRI mouse assessed as standard uptake value after 60 mins; type: ADME, organism-based; conditions: in vivo, 1 h
[35] = Partition coefficient, log P at pH 7.4; type: physicochemical; conditions: octanol/water
Outline: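 HPLC-purified radiotracer partitioned between 1-octanol and 0.025 M phosphate buffer pH 7.4. Vortexed 2 min at room temperature, centrifuged 5 min, aliquots of both phases gamma-counted. P = octanol cpm/buffer cpm after density and mass correction; n = 6.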

[36] = Drug uptake in human 293T cells transduced with LacZ gene after 1 hr; type: ADME, cell-based; conditions: hek-293t
Outline: (§4)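 Lentivirally transduced 293T cells (VZV-tk or LacZ control) plated in triplicate at 200 000 cells/well. After 24 h, 0.25 mL fresh medium with 5 µCi of the 18F tracer (3 h) or 30 µCi of the 11C tracer (1 h) added; 37 °C, 5% CO2. Cells washed thrice with ice-cold PBS, lysed, gamma-counted. Uptake given as % total radioactivity per mg protein (Bio-Rad assay); n = 3, unpaired two-sided t-test.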

[37] = Drug uptake in human 293T cells transduced with VZV-tk gene after 1 hr; type: ADME, cell-based; conditions: hek-293t; outline: as §4
[38] = test system: Plasma; test: Metabolic stability in mouse plasma assessed as radioactivity after 2 mins; type: ADME, cell-free
Outline: (§5)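 Normal mice given 0.35-0.4 mCi of 11C tracer i.v. and decapitated at 2 or 30 min (plasma; one mouse per time) or 30/60 min (urine). EDTA plasma separated by centrifugation; urine used untreated. Samples spiked with authentic compound and run on Oasis HLB in series with C18, eluted with 0.05 M ammonium acetate/acetonitrile 70:30 at 1 mL/min. 1-mL fractions gamma-counted; intact tracer taken as % recovered radioactivity.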

[39] = Biodistribution in urine of NMRI mouse after 2 mins; type: ADME, organism-based; conditions: in vivo; outline: as §3
[40] = test system: Kidney; test: Biodistribution in kidney of NMRI mouse after 2 mins; type: ADME, organism-based; conditions: in vivo; outline: as §3
[41] = test system: Liver; test: Biodistribution in liver of NMRI mouse after 2 mins; type: ADME, organism-based; conditions: in vivo; outline: as §3
[42] = Biodistribution in spleen/pancreas of NMRI mouse after 2 mins; type: ADME, organism-based; conditions: in vivo; outline: as §3
[43] = test system: Lung; test: Biodistribution in lung of NMRI mouse after 2 mins; type: ADME, organism-based; conditions: in vivo; outline: as §3
[44] = test system: Heart; test: Biodistribution in heart of NMRI mouse after 2 mins; type: ADME, organism-based; conditions: in vivo; outline: as §3
[45] = test system: Plasma; test: Metabolic stability in mouse plasma assessed as radioactivity after 30 mins; type: ADME, cell-free; conditions: 0.5 h; outline: as §5
[46] = Metabolic stability in mouse urine after 30 mins; type: ADME, tissue-based; conditions: read-out: Stability; outline: as §5
[47] = Metabolic stability in mouse urine after 60 mins; type: ADME, tissue-based; conditions: read-out: Stability; outline: as §5
[48] = Ratio of drug uptake in LV-VZVTK-1-P transduced cells to LV-LacZ-I-P transduced 293T cells after 1 hr; type: ADME, cell-based; conditions: human
Outline: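 Lentivirally transduced 293T cells (VZV-tk or LacZ control), plated in triplicate at 200 000 cells/well. After 24 h, given fresh medium with 30 µCi HPLC-purified 11C-labelled tracer per well, then 1 h at 37 °C in 5% CO2. Washed thrice in ice-cold PBS, lysed, gamma-counted, normalized to Bio-Rad protein (% total radioactivity/mg protein). VZV-tk/LacZ ratio, n = 3, unpaired Student t-test.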

Nc1nc(O)c2ncn(CCC(CO)CO)c2n1 [PENCICLOVIR]
Activity [1]: Active
IC50 [2]: > 50 µM

COc1cccc(-c2cc3cn([C@H]4C[C@H](O)[C@@H](CO)O4)c(=O)nc3o2)c1
IC50 [2]: 4.8 µM
IC50 [3]: > 500 µM
IC50 [4]: > 500 µM
Activity [5]: Not Active
Activity [6]: Not Active

O=c1nc2oc(-c3cccc(O)c3)cc2cn1[C@H]1C[C@H](O)[C@@H](CO)O1
IC50 [2]: 2.6 µM
IC50 [3]: > 500 µM
IC50 [4]: > 500 µM
Activity [5]: Not Active
Activity [6]: Not Active

Nc1nc2c(ncn2CCC(CO)CF)c(=O)[nH]1 (stereo unspecified)
IC50 [3]: 9 µM

[11CH3]Oc1cccc(-c2cc3cn([C@H]4C[C@H](O)[C@@H](CO)O4)c(=O)nc3o2)c1
Drug uptake [7]: 1
Drug uptake [8]: 1
Drug uptake [9]: 0.1
Drug uptake [10]: 0.8
Drug uptake [11]: 0.2
Drug uptake [12]: 0.7
Drug uptake [13]: 0.1
Drug uptake [14]: 25.6 %ID
Drug uptake [15]: 0 %ID
Drug uptake [16]: 5.4 %ID
Drug uptake [17]: 25.3 %ID
Drug uptake [18]: 28.2 %ID
Drug uptake [19]: 0.3 %ID
Drug uptake [20]: 3.7 %ID
Drug uptake [21]: 0.1 %ID
Drug uptake [22]: 0 %ID
Drug uptake [23]: 0 %ID
Drug uptake [24]: 63.7 %ID
Drug uptake [25]: 0 %ID
Drug uptake [26]: 0.2 %ID
Drug uptake [27]: 3.5 %ID
Drug uptake [28]: 12.4
Drug uptake [29]: 3.7
Drug uptake [30]: 2.7
Drug uptake [31]: 0
Drug uptake [32]: 0
Drug uptake [33]: 0
Drug uptake [34]: 0
logD [35]: 1.27
Drug uptake [36]: 0.24%
Drug uptake [37]: 12.8%
Stability [38]: 98%
Drug uptake [39]: 0.2 %ID
Drug uptake [40]: 21.7 %ID
Drug uptake [41]: 21.3 %ID
Drug uptake [42]: 2.4 %ID
Drug uptake [43]: 0.7 %ID
Drug uptake [44]: 0.5 %ID
Stability [45]: 80%
remaining at 0.5 h [46]: 90%
remaining at 1 h [47]: 90%
Ratio [48]: 53

Nc1nc2c(ncn2CCC(CO)CO)c(=O)[nH]1 [PENCICLOVIR]
IC50 [3]: 11 µM
